Values after ≈ are worked out from the molar mass of the structure shown.
How the values were obtained:
Assay type in all cases: functional
[1] = system: Mycobacterium tuberculosis; test: Antitubercular activity against ethambutol-resistant Mycobacterium tuberculosis ATCC 35837 after 5 days by resazurin-based microplate assay; conditions: ATCC 35837, 120 h
Method in brief: (§1)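 Mid-log cultures grown in 7H9 with glycerol, Tween-80 and ADC. Compounds in DMSO were tested two-fold from […] against ~10^5 CFU/mL, 37°C for 5 d. Resazurin was then added for a further 2 d, and fluorescence read at ex 530/em 590 with visual confirmation. MIC was the lowest concentration inhibiting 90% of growth. Final DMSO 0.625%; two-fold variation taken as assay error.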

[2] = system: Mycobacterium tuberculosis; test: Antitubercular activity against kanamycin-resistant Mycobacterium tuberculosis ATCC 35827 after 5 days by resazurin-based microplate assay; conditions: ATCC 35827, 120 h; method in brief: as §1
[3] = system: Mycobacterium tuberculosis; test: Antitubercular activity against streptomycin-resistant Mycobacterium tuberculosis ATCC 35820 after 5 days by resazurin-based microplate assay; conditions: ATCC 35820, 120 h; method in brief: as §1
[4] = system: Mycobacterium tuberculosis; test: Antitubercular activity against isoniazid-resistant Mycobacterium tuberculosis ATCC 35822 after 5 days by resazurin-based microplate assay; conditions: ATCC 35822, 120 h; method in brief: as §1
[5] = system: Mycobacterium tuberculosis; test: Antitubercular activity against ethionamide-resistant Mycobacterium tuberculosis ATCC 35830 after 5 days by resazurin-based microplate assay; conditions: ATCC 35830, 120 h; method in brief: as §1

Row | SMILES | MIC90 [1] | MIC90 [2] | MIC90 [3] | MIC90 [4] | MIC90 [5]
1 | CCNc1n[n+]([O-])c2ccccc2[n+]1[O-] | 1.2 µg/mL (≈ 5.82 µM) | 1.2 µg/mL (≈ 5.82 µM) | 1.2 µg/mL (≈ 5.82 µM) | 1.2 µg/mL (≈ 5.82 µM) | 1.2 µg/mL (≈ 5.82 µM)
2 | CC(C)(C)Nc1n[n+]([O-])c2ccccc2[n+]1[O-] | 2.5 µg/mL (≈ 10.7 µM) | 2.5 µg/mL (≈ 10.7 µM) | 1.2 µg/mL (≈ 5.12 µM) | 2.5 µg/mL (≈ 10.7 µM) | 1.2 µg/mL (≈ 5.12 µM)
3 | CCNc1n[n+]([O-])c2cccc(C)c2[n+]1[O-] | 0.62 µg/mL (≈ 2.82 µM) | 0.62 µg/mL (≈ 2.82 µM) | 0.16 µg/mL (≈ 0.727 µM) | 0.62 µg/mL (≈ 2.82 µM) | 0.31 µg/mL (≈ 1.41 µM)
4 | CCNc1n[n+]([O-])c2cc3c(cc2[n+]1[O-])CCC3 | 1.2 µg/mL (≈ 4.87 µM) | 1.2 µg/mL (≈ 4.87 µM) | 0.63 µg/mL (≈ 2.56 µM) | 1.2 µg/mL (≈ 4.87 µM) | 1.2 µg/mL (≈ 4.87 µM)
5 | [O-][n+]1nc(NC2CCC2)[n+]([O-])c2cc3c(cc21)CCC3 | 0.62 µg/mL (≈ 2.28 µM) | 1.2 µg/mL (≈ 4.41 µM) | 0.31 µg/mL (≈ 1.14 µM) | 1.2 µg/mL (≈ 4.41 µM) | 0.62 µg/mL (≈ 2.28 µM)
6 | CCNc1n[n+]([O-])c2cc(C)c(OC)cc2[n+]1[O-] | 1.2 µg/mL (≈ 4.8 µM) | 1.2 µg/mL (≈ 4.8 µM) | 1.2 µg/mL (≈ 4.8 µM) | 1.2 µg/mL (≈ 4.8 µM) | 1.2 µg/mL (≈ 4.8 µM)
7 | [O-][n+]1nc(N2CCCC2)[n+]([O-])c2ccccc21 | 0.31 µg/mL (≈ 1.33 µM) | 0.31 µg/mL (≈ 1.33 µM) | 0.02 µg/mL (≈ 0.0861 µM) | 0.31 µg/mL (≈ 1.33 µM) | 0.31 µg/mL (≈ 1.33 µM)
8 | [O-][n+]1nc(N2CCCC2)[n+]([O-])c2cc3c(cc21)CCC3 | 0.62 µg/mL (≈ 2.28 µM) | 0.63 µg/mL (≈ 2.31 µM) | 0.16 µg/mL (≈ 0.588 µM) | 0.31 µg/mL (≈ 1.14 µM) | 0.62 µg/mL (≈ 2.28 µM)
9 | [O-][n+]1nc(N2CCCCC2)[n+]([O-])c2cc3c(cc21)CCC3 | 0.31 µg/mL (≈ 1.08 µM) | 0.31 µg/mL (≈ 1.08 µM) | 0.15 µg/mL (≈ 0.524 µM) | 0.15 µg/mL (≈ 0.524 µM) | 0.31 µg/mL (≈ 1.08 µM)
10 | CN(C)c1n[n+]([O-])c2cc3c(cc2[n+]1[O-])CCC3 | 0.31 µg/mL (≈ 1.26 µM) | 0.31 µg/mL (≈ 1.26 µM) | < 0.07 µg/mL | < 0.07 µg/mL | 0.15 µg/mL (≈ 0.609 µM)
11 | CN(Cc1ccccc1)c1n[n+]([O-])c2cc3c(cc2[n+]1[O-])CCC3 | 0.15 µg/mL (≈ 0.465 µM) | 0.15 µg/mL (≈ 0.465 µM) | < 0.07 µg/mL | < 0.07 µg/mL | 0.07 µg/mL (≈ 0.217 µM)
12 | CN(CCc1ccccc1)c1n[n+]([O-])c2cc3c(cc2[n+]1[O-])CCC3 | 0.31 µg/mL (≈ 0.922 µM) | 0.15 µg/mL (≈ 0.446 µM) | < 0.07 µg/mL | 0.07 µg/mL (≈ 0.208 µM) | 0.15 µg/mL (≈ 0.446 µM)
13 | CC1CCCCN1c1n[n+]([O-])c2cc3c(cc2[n+]1[O-])CCC3 (stereo not given) | 0.62 µg/mL (≈ 2.06 µM) | 0.62 µg/mL (≈ 2.06 µM) | 0.31 µg/mL (≈ 1.03 µM) | 0.31 µg/mL (≈ 1.03 µM) | 0.31 µg/mL (≈ 1.03 µM)

Reference: ChEMBL document CHEMBL2150981, “Discovery and optimization of benzotriazine di-N-oxides targeting replicating and nonreplicating Mycobacterium tuberculosis” (J Med Chem, 2012)
